Results published in ChEMBL document CHEMBL4699419, “Antileishmanial assessment of isoxazole derivatives against L. donovani” (RSC Med Chem, 2020).

Columns and labels:
Leishmania donovani [1] = test: Antileishmanial activity against late log phase promastigote stage of Leishmania donovani MHOM/IN/80/Dd8 harboring luciferase reporter gene incubated for 72 hrs by Steady-Glo luminescence assay; format: functional, organism-based
Method in brief: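 Luciferase-transfected promastigotes kept at 25 ± 1 °C in medium 199 + 10% heat-inactivated FCS + G418 (20 μg ml–1). Late-log cells (5 × 10^5 per well) grown 72 h with graded compound concentrations from DMSO, DMSO dilution controls. Aliquot mixed 1:1 with Steady-Glo, luminescence (RLU) read; % inhibition vs control. IC50 by Probit regression, three independent experiments.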

Leishmania donovani [2] = test: Antileishmanial activity against Leishmania donovani MHOM/IN/80/Dd8 promastigotes harboring luciferase reporter gene infected in mouse J774 cells assessed as inhibition of amastigote growth incubated for 72 hrs by Steady-Glo luminescence assay; format: functional, organism-based
Method in brief: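 J774A.1 mouse macrophages (2 × 10^5 per well, RPMI-1640 + 10% FCS, 37 °C CO2) infected after 24 h with stationary-phase luciferase-transgenic promastigotes at 1:10 macrophage:parasite; compounds in complete medium for 72 h at 37 °C. Medium swapped for PBS, Steady-Glo added, luminescence read; % inhibition vs untreated control RLU. IC50 by Probit log dose/response regression, three independent experiments.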

[3] = Leishmania donovani, MHOM/IN/80/Dd8, 72 h, read-out: IC50

SMILES | IC50 (Leishmania donovani [1]; [3]) | IC50 (Leishmania donovani [2]) | IC50 (Leishmania donovani [1]) | IC50 (Leishmania donovani [2]; Leishmania donovani, MHOM/IN/80/Dd8, J774, 72 h, read-out: IC50)
COC(=O)c1c([N+](=O)[O-])noc1-c1ccc([N+](=O)[O-])cc1 | 670 nM | Not Active |  | 
O=C(NCCN1CCOCC1)c1c([N+](=O)[O-])noc1-c1ccc(Cl)cc1 |  | Not Active | Not Active | 
O=C(NCc1ccccc1)c1c([N+](=O)[O-])noc1-c1ccc([N+](=O)[O-])cc1 |  | Not Active | Not Active | 
O=C(Nc1ccccc1)c1c([N+](=O)[O-])noc1-c1ccc([N+](=O)[O-])cc1 |  | Not Active | Not Active | 
O=C(NCc1ccccc1)c1c([N+](=O)[O-])noc1-c1ccc(Cl)cc1 |  | Not Active | Not Active | 
COC(=O)c1c(NCc2ccc(OC)c(OC)c2)noc1-c1cc2c(cc1[N+](=O)[O-])OCO2 |  | Not Active | Not Active | 
COC(=O)c1c(NCc2cccc(OC)c2)noc1-c1ccc([N+](=O)[O-])cc1 |  | Not Active | Not Active | 
COC(=O)c1c(NCCCNc2ccnc3cc(Cl)ccc23)noc1-c1ccccc1F | 16800 nM | Not Active |  | 
O=C(NCc1cccc(Br)c1)c1c([N+](=O)[O-])noc1-c1ccc([N+](=O)[O-])cc1 |  | Not Active | Not Active | 
COC(=O)c1c(NCc2ccc(OC)c(OC)c2)noc1-c1ccc([N+](=O)[O-])cc1 |  | Not Active | Not Active | 
COc1ccc(CNC(=O)c2c([N+](=O)[O-])noc2-c2ccc([N+](=O)[O-])cc2)cc1OC | 1300 nM | Nd(Toxic) |  | 
COC(=O)c1c(NCc2ccc(OC)cc2OC)noc1-c1cc2c(cc1[N+](=O)[O-])OCO2 |  | Not Active | Not Active | 
O=C(NCc1ccccc1)c1c([N+](=O)[O-])noc1-c1ccc(Cl)cc1Cl | 1320 nM | Nd(Toxic) |  | 
COC(=O)c1c([N+](=O)[O-])noc1-c1ccc(Cl)cc1 | 1790 nM | Not Active |  | 
COC(=O)c1c(NCc2ccc(OC)cc2OC)noc1-c1ccc([N+](=O)[O-])cc1 |  | Not Active | Not Active | 
COC(=O)c1c([N+](=O)[O-])noc1-c1cccc([N+](=O)[O-])c1 | 2490 nM | Not Active |  | 
COC(=O)c1c([N+](=O)[O-])noc1-c1ccccc1 | 2170 nM | Not Active |  | 
COC(=O)c1c([N+](=O)[O-])noc1-c1ccccc1[N+](=O)[O-] | 4010 nM | Not Active |  | 
COC(=O)c1c(NCc2ccc(OC)cc2)noc1-c1cc2c(cc1[N+](=O)[O-])OCO2 |  | Not Active | Not Active | 
COc1cccc(CNC(=O)c2c([N+](=O)[O-])noc2-c2ccc([N+](=O)[O-])cc2)c1 |  | Not Active | Not Active | 
O=C(c1c([N+](=O)[O-])noc1-c1ccc(Cl)cc1)N1CCOCC1 |  | Not Active | Not Active | 
COC(=O)c1c(NCc2ccccc2)noc1-c1cc2c(cc1[N+](=O)[O-])OCO2 | > 50000 nM | Not Active |  | 
COC(=O)c1c(NCc2ccc(C(C)(C)C)cc2)noc1-c1ccc(Cl)cc1Cl | > 50000 nM |  |  | > 50000 nM
COC(=O)c1c([N+](=O)[O-])noc1-c1ccc(Cl)c(Cl)c1 | 1110 nM | Not Active |  | 
O=C(O)c1c([N+](=O)[O-])noc1-c1ccc([N+](=O)[O-])cc1 | 19000 nM | Not Active |  | 
COC(=O)c1c([N+](=O)[O-])noc1-c1ccc(F)cc1 | 2100 nM | Not Active |  | 
COC(=O)c1c(NCc2ccc(F)cc2)noc1-c1ccc([N+](=O)[O-])cc1 |  | Not Active | Not Active | 
CC(C)CCNC(=O)c1c([N+](=O)[O-])noc1-c1ccc(Cl)cc1 |  | Not Active | Not Active | 
O=C(O)c1c([N+](=O)[O-])noc1-c1cc2c(cc1[N+](=O)[O-])OCO2 |  | Not Active | Not Active | 
